Source: ChEMBL document CHEMBL1125740, “Heterocyclic quinones. 17. A new in vivo active antineoplastic drug: 6,7-bis(1-aziridinyl)-4-[[3-(N,N-dimethylamino)propyl]amino]-5,8- quinazolinedione” (J Med Chem, 1991)

Legend:
[1] = tested on: P388; test: Compound was evaluated in vivo for antitumor activity after intraperitoneal administration against P388 (1313) for mortality range at an optimal dose of 0.2 mg/kg/injection; format: functional, Mus musculus
[2] = tested on: P388; test: Compound was evaluated in vivo for antitumor activity after intraperitoneal administration against P388/L-PAM(14) for change in body weight at an optimal dose of 0.5 mg/kg/injection at 1,4,7,11 day schedule.; format: functional, Mus musculus
[3] = tested on: P388; test: Compound was evaluated in vivo for antitumor activity after intraperitoneal administration against P388/L-PAM(14) for tumor free survivors at an optimal dose of 0.5 mg/kg/injection at 1,4,7,11 day schedule on day 60; format: functional, Mus musculus
[4] = tested on: P388; test: Compound was evaluated in vivo for antitumor activity after intraperitoneal administration against P388 (1313) for total dose at an optimal dose of 0.25 mg/kg/injection; format: functional, Mus musculus
[5] = Compound was evaluated in vivo for antitumor activity against Glasgow osteogenic sarcoma after injecting the compound intravenously for toxicity related death.; format: functional, Mus musculus
Method in brief: (§1)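 Glasgow osteogenic sarcoma in C57Bl/6-derived hosts: 30-60 mg fragments implanted sc by trocar on day 0. Drug given iv on days 3, 6 and 9, 7 mice per group. Tumors measured by caliper. Median tumor burden recorded on day 10. Body weight change per mouse recorded at nadir. Toxicity-related deaths counted.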

[6] = tested on: P388; test: Compound was evaluated in vivo for antitumor activity after intraperitoneal administration against P388 (1313) for mortality range at an optimal dose of 0.25 mg/kg/injection; format: functional, Mus musculus
[7] = tested on: P388; test: Compound was evaluated in vivo for antitumor activity after intraperitoneal administration against P388 (1303) for total dose at an optimal dose of 0.75 mg/kg/injection; format: functional, Mus musculus
[8] = tested on: P388; test: Compound was evaluated in vivo for antitumor activity after intraperitoneal administration against P388/L-PAM(14) for change in body weight at an optimal dose of 0.5 mg/kg/injection at one day schedule.; format: functional, Mus musculus
[9] = tested on: M5076; test: Compound was evaluated in vivo for antitumor activity against M5076 after injecting the compound intravenously for total dose.; format: functional, Mus musculus
[10] = tested on: P388; test: Compound was evaluated in vivo for antitumor activity after intraperitoneal administration against P388 (1303) for % increase in life span at an optimal dose of 0.75 mg/kg/injection; format: functional; settings: Mus musculus, P388, ip
[11] = tested on: P388; test: Compound was evaluated in vivo for antitumor activity after intraperitoneal administration against P388 (1313) for tumor free survivors at an optimal dose of 0.5 mg/kg/injection on day 60; format: functional, Mus musculus
[12] = tested on: P388; test: Compound was evaluated in vivo for antitumor activity after intraperitoneal administration against P388/L-PAM(14) for total dose at an optimal dose of 0.5 mg/kg/injection at 1,4,7,11 day schedule.; format: functional, Mus musculus
[13] = tested on: P388; test: Compound was evaluated in vivo for antitumor activity after intraperitoneal administration against P388/L-PAM(14) for median day of death at an optimal dose of 0.5 mg/kg/injection at 1,4,7,11 day schedule.; format: functional, Mus musculus
[14] = tested on: P388; test: Compound was evaluated in vivo for antitumor activity after intraperitoneal administration against P388/L-PAM(14) for total dose at an optimal dose of 0.125 mg/kg/injection at 1,4,7,11 day schedule.; format: functional, Mus musculus
[15] = tested on: P388; test: Compound was evaluated in vivo for antitumor activity after intraperitoneal administration against P388/L-PAM(12) for median day of death at an optimal dose of 0.75 mg/kg/injection; format: functional, Mus musculus
[16] = Compound was evaluated in vivo for antitumor activity against Glasgow osteogenic sarcoma after injecting the compound intravenously for optimal dose; format: functional, Mus musculus; method in brief: as §1
[17] = tested on: L1210; test: Compound was evaluated in vivo for antitumor activity after intraperitoneal administration against L1210(935) for mortality range at an optimal dose of 1 mg/kg/injection at 1 day schedule.; format: functional, Mus musculus
Method in brief: (§2)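 L1210 leukemia, maintained in DBA/2 mice, was given ip as 10⁵ cells on day 0 to F1 hybrid or strain-of-origin mice over 18 g, in groups of 8. Dosing was ip from day 1, and mortality was checked daily. Median day of death counts dying mice only. %ILS = 100×(treated − control median day of death)/control median. Tumor-free survivors were counted on day 60. Weight change is g/mouse at nadir.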

[18] = tested on: P388; test: Compound was evaluated in vivo for antitumor activity after intraperitoneal administration against P388 (1313) for mortality range at an optimal dose of 0.5 mg/kg/injection; format: functional, Mus musculus
[19] = tested on: P388; test: Compound was evaluated in vivo for antitumor activity after intraperitoneal administration against P388 (1303) for change in body weight at an optimal dose of 0.75 mg/kg/injection; format: functional, Mus musculus
[20] = tested on: B16; test: Compound was evaluated in vivo for antitumor activity against […] B16 melanoma 1 after injecting the compound intravenously for optimal dose; format: functional, Mus musculus
[21] = tested on: P388; test: Compound was evaluated in vivo for antitumor activity after intraperitoneal administration against P388 (1313) for change in body weight at an optimal dose of 0.25 mg/kg/injection; format: functional, Mus musculus
[22] = tested on: L1210; test: Compound was evaluated in vivo for antitumor activity after intraperitoneal administration against L1210(935)for % increase in life span at an optimal dose of 0.4 mg/kg/injection at 1-4 day schedule.; format: functional; settings: Mus musculus, L1210, ip; method in brief: as §2
[23] = tested on: L1210; test: Compound was evaluated in vivo for antitumor activity after intraperitoneal administration against L1210(935) for total dose at an optimal dose of 0.25 mg/kg/injection at 1,4,7,11day schedule.; format: functional, Mus musculus; method in brief: as §2
[24] = tested on: P388; test: Compound was evaluated in vivo for antitumor activity after intraperitoneal administration against P388 (1303) for median day of death at an optimal dose of 0.75 mg/kg/injection; format: functional, Mus musculus
[25] = tested on: L1210; test: Compound was evaluated in vivo for antitumor activity after intraperitoneal administration against L1210(935) for median day of death at an optimal dose of 1 mg/kg/injection at 1 day schedule.; format: functional, Mus musculus; method in brief: as §2
[26] = tested on: L1210; test: Compound was evaluated in vivo for antitumor activity after intraperitoneal administration against L1210(935) for median day of death at an optimal dose of 0.125 mg/kg/injection at 1,4,7,11day schedule.; format: functional, Mus musculus; method in brief: as §2
[27] = tested on: L1210; test: Compound was evaluated in vivo for antitumor activity after intraperitoneal administration against L1210(935)for % increase in life span at an optimal dose of 0.125 mg/kg/injection at 1,4,7,11day schedule.; format: functional; settings: Mus musculus, L1210, ip; method in brief: as §2
[28] = tested on: L1210; test: Compound was evaluated in vivo for antitumor activity after intraperitoneal administration against L1210(935)for change in body weight at an optimal dose of 0.125 mg/kg/injection at 1,4,7,11day schedule.; format: functional, Mus musculus; method in brief: as §2
[29] = Compound was evaluated in vivo for antitumor activity against colon adenocarcinoma 38 after injecting the compound intravenously for optimal dose; format: functional, Mus musculus
[30] = tested on: P388; test: Compound was evaluated in vivo for antitumor activity after intraperitoneal administration against P388/L-PAM(14) for change in body weight at an optimal dose of 1 mg/kg/injection; format: functional, Mus musculus
[31] = tested on: B16; test: Compound was evaluated in vivo for antitumor activity against B16 melanoma after injecting the compound intravenously for total dose; format: functional, Mus musculus
[32] = tested on: P388; test: Compound was evaluated in vivo for antitumor activity after intraperitoneal administration against P388/L-PAM(14) for tumor free survivors at an optimal dose of 0.2 mg/kg/injection at 1,2,3,4 day schedule.; format: functional, Mus musculus
[33] = tested on: L1210; test: Compound was evaluated in vivo for antitumor activity after intraperitoneal administration against L1210(935) for total dose at an optimal dose of 0.2 mg/kg/injection at 1-4 day schedule.; format: functional, Mus musculus; method in brief: as §2

CN(C)CCCNc1ncnc2c1C(=O)C(N1CC1)=C(N1CC1)C2=O
Optimal dose [1]: 28 mg/kg | Change in body weight [2]: 0.7 g mouse-1 | Survivors [3]: 0 | Optimal dose [4]: 1 mg/kg | Toxicity [5]: 0 | Mortality [6]: 27 days | Optimal dose [7]: 0.75 mg/kg | Change in body weight [8]: 1.3 | Total dose [9]: 4 mg/kg | ILS at 0.75 mg/kg [10]: 68% | Survivors [11]: 0 | Total dose [12]: 2 mg/kg | Median day of death [13]: 22.5 | Total dose [14]: 0.5 mg/kg | Median day of death [15]: 15.5 | Optimal dose [16]: 0.36 mg/kg | Mortality [17]: 16 days | Mortality [18]: 30 days | Change in body weight [19]: 3.2 g mouse-1 | Optimal dose [20]: 0.2 mg/kg | Change in body weight [21]: 2.4 g mouse-1 | ILS at 0.4 mg/kg [22]: 27% | Total dose [23]: 1 mg/kg | Median day of death [24]: 18.5 | Median day of death [25]: 14 | Median day of death [26]: 13 | ILS at 0.125 mg/kg [27]: 18% | Change in body weight [28]: 2.7 g mouse-1 | Optimal dose [29]: 0.25 mg/kg | Change in body weight [30]: -1.2 g mouse-1 | Total dose [31]: 1.2 mg/kg | Survivors [32]: 0 | Total dose [33]: 0.8 mg/kg
